In brackets after ≈: the same amount, converted by molar mass.
What was measured:
MCF7 [1] = test: Growth inhibition of human MCF7 cells at 100 ug/ml after 48 hrs by MTT assay relative to control; type: functional; settings: MCF7, 48 h, read-out: GI
Outline: (§1)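 Preliminary screen at 100 µg/mL against MCF-7 and normal BJ-1 cells. Values are % inhibition, given as the mean of 3 replicate samples with standard deviation.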

MCF7 [2] = test: Growth inhibition of human MCF7 cells after 48 hrs by MTT assay; type: functional, cell-based; settings: MCF7, 48 h
[3] = Growth inhibition of human hTERT-BJ1 cells at 100 ug/ml after 48 hrs by MTT assay relative to control; type: cell-based, hTERT-BJ; settings: read-out: GI; outline: as §1
Tubulin beta-5 chain [4] = molecular target: T1, Tubulin beta-5 chain (Homo sapiens, UniProt P07437); test: Potency index, ratio of colchicine IC50 to compound IC50 for tubulin beta polymerization in human MCF7 cells; type: cell-based
T1 sequence (P07437 whole entry): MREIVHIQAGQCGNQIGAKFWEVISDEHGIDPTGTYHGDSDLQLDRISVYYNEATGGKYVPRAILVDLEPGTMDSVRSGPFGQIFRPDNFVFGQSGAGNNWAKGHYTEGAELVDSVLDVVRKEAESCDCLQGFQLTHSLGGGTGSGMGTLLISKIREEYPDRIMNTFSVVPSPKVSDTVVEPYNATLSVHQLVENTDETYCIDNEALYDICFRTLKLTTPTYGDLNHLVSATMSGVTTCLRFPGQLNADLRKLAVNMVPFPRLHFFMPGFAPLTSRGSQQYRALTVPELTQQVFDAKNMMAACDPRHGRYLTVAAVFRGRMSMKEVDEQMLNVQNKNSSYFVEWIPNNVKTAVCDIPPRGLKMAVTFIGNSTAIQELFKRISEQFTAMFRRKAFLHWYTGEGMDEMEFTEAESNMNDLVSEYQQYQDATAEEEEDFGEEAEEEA

Tubulin beta-5 chain [5] = molecular target: T1, Tubulin beta-5 chain; test: Inhibition of tubulin beta polymerization in human MCF7 cells after 18 to 24 hrs by ELISA based spectrophotometric analysis; type: cell-based
MCF7 [6] = test: Induction of apoptosis in human MCF7 cells assessed as increase in caspase 7 levels at 11.1 ug/ml after 24 hrs by ELISA relative to control; type: functional
Outline: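 Caspase-7 level is measured in MCF-7 cells after treatment at 11.1 µg/mL for 24 h and reported as concentration. Doxorubicin is used as reference.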

MCF7 [7] = test: Cell cycle arrest in human MCF7 cells assessed as accumulation at G1 phase at 11.1 ug/ml after 24 hrs by PI staining based flow cytometry (reference value: 61.31%); type: functional
MCF7 [8] = test: Cell cycle arrest in human MCF7 cells assessed as accumulation at S phase at 11.1 ug/ml after 24 hrs by PI staining based flow cytometry (reference value: 30.1%); type: functional
MCF7 [9] = test: Induction of apoptosis in human MCF7 cells assessed as necrotic cells at 11.1 ug/ml after 24 hrs by Annexin V-FITC/PI staining based flow cytometry (reference value: 0.37%); type: functional
Outline: (§2)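 MCF-7 cells treated at 11.1 µg/mL for 24 h, then labelled with annexin V-FITC and propidium iodide. Green (FITC) and red (PI) fluorescence are read by flow cytometry. Early apoptosis is scored as annexin V+/PI−, late as annexin V+/PI+. DMSO serves as negative control.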

MCF7 [10] = test: Cell cycle arrest in human MCF7 cells assessed as accumulation at G2/M phase at 11.1 ug/ml after 24 hrs by PI staining based flow cytometry relative to control; type: functional
MCF7 [11] = test: Induction of apoptosis in human MCF7 cells assessed as viable cells at 11.1 ug/ml after 24 hrs by Annexin V-FITC/PI staining based flow cytometry (reference value: 97.24%); type: functional; settings: MCF7, 24 h, read-out: Activity; outline: as §2
MCF7 [12] = test: Cell cycle arrest in human MCF7 cells assessed as accumulation at pre-G1 phase at 11.1 ug/ml after 24 hrs by PI staining based flow cytometry relative to control; type: functional
MCF7 [13] = test: Induction of apoptosis in human MCF7 cells assessed as late apoptotic cells at 11.1 ug/ml after 24 hrs by Annexin V-FITC/PI staining based flow cytometry (reference value: 0.09%); type: functional; outline: as §2
MCF7 [14] = test: Induction of apoptosis in human MCF7 cells assessed as early apoptotic cells at 11.1 ug/ml after 24 hrs by Annexin V-FITC/PI staining based flow cytometry (reference value: 0.18%); type: functional; outline: as §2
MCF7 [15] = test: Cell cycle arrest in human MCF7 cells assessed as apoptotic cells at 11.1 ug/ml after 24 hrs by PI staining based flow cytometry (reference value: 0.64%); type: functional
MCF7 [16] = test: Cell cycle arrest in human MCF7 cells assessed as accumulation at G2 phase at 11.1 ug/ml after 24 hrs by PI staining based flow cytometry (reference value: 8.59%); type: functional

Compound | IC50 (MCF7 [2]) | inhibition of growth at 100 µg/mL (MCF7 [1]) | also measured
COc1ccc(C2SCC(=O)N2NC(=O)COc2ccc3c(-c4ccccc4)cc(=O)oc3c2)cc1OC (configuration not stated) | – | 63.3% | –
COc1ccc(/C=N/NC(=O)COc2ccc3c(-c4ccccc4)cc(=O)oc3c2)cc1OC | – | 48.9% | –
CCN/C(=N\NC(=O)COc1ccc2c(-c3ccccc3)cc(=O)oc2c1)SC(C(C)=O)C(=O)OCC (configuration not stated) | 41.9 µg/mL (≈ 79.7 µM) | > 70% | –
O=C(COc1ccc2c(-c3ccccc3)cc(=O)oc2c1)NN1C(=O)CSC1c1ccc(Br)cc1 (configuration not stated) | 42 µg/mL (≈ 76.2 µM) | > 70% | –
COc1ccc(/C=N/NC(=O)COc2ccc3c(-c4ccccc4)cc(=O)oc3c2)cc1 | – | 46.3% | –
O=C(COc1ccc2c(-c3ccccc3)cc(=O)oc2c1)NN1C(=O)CSC1c1ccc(Cl)cc1 (configuration not stated) | 16.7 µg/mL (≈ 32.9 µM) | > 70% | inhibition at 48 h, 100 ug/ml [3]: 26.9%; Ratio IC50 (Tubulin beta-5 chain [4]): 2.4; IC50 (Tubulin beta-5 chain [5]): 2.89 µM
COc1cc(C2SCC(=O)N2NC(=O)COc2ccc3c(-c4ccccc4)cc(=O)oc3c2)cc(OC)c1OC (configuration not stated) | 21.2 µg/mL (≈ 37.7 µM) | 86.4% | inhibition at 48 h, 100 ug/ml [3]: 16.8%; IC50 (Tubulin beta-5 chain [5]): 6.13 µM
O=C(COc1ccc2c(-c3ccccc3)cc(=O)oc2c1)N/N=C/c1ccc(F)cc1 | – | 65.5% | –
COc1cc(/C=N/NC(=O)COc2ccc3c(-c4ccccc4)cc(=O)oc3c2)cc(OC)c1OC | 4.3 µg/mL (≈ 8.8 µM) | 90.7% | –
CCOC(=O)C(S/C(=N/NC(=O)COc1ccc2c(-c3ccccc3)cc(=O)oc2c1)NC)C(C)=O (configuration not stated) | 30.6 µg/mL (≈ 59.8 µM) | > 70% | –
COc1ccc(C2SCC(=O)N2NC(=O)COc2ccc3c(-c4ccccc4)cc(=O)oc3c2)cc1 (configuration not stated) | – | 64.4% | –
CCN/C(=N\NC(=O)COc1ccc2c(-c3ccccc3)cc(=O)oc2c1)SC(C)C(=O)OCC (configuration not stated) | – | 67.1% | –
O=C(COc1ccc2c(-c3ccccc3)cc(=O)oc2c1)N/N=C/c1ccc(Br)cc1 | – | 67.8% | –
CCOC(=O)C(C)S/C(=N/NC(=O)COc1ccc2c(-c3ccccc3)cc(=O)oc2c1)NC (configuration not stated) | 37 µg/mL (≈ 76.5 µM) | > 70% | –
O=C(COc1ccc2c(-c3ccccc3)cc(=O)oc2c1)NN1C(=O)CSC1c1ccc(F)cc1 (configuration not stated) | 11.1 µg/mL (≈ 22.6 µM) | > 70% | inhibition at 48 h, 100 ug/ml [3]: 13.2%; fold change (FC) (MCF7 [6]): 3.237; Activity (MCF7 [7]): 38.36%; Activity (MCF7 [8]): 18.05%; Activity (MCF7 [9]): 2.19%; IC50 (Tubulin beta-5 chain [5]): 9.37 µM; fold change (FC) (MCF7 [10]): 5; viability at 11.1 µg/mL (MCF7 [11]): 79.8%; fold change (FC) (MCF7 [12]): 28.6; Activity (MCF7 [13]): 10.63%; Activity (MCF7 [14]): 5.49%; Activity (MCF7 [15]): 18.31%; Activity (MCF7 [16]): 43.59%

Further lines, with some results ahead:

IC50 (MCF7 [2]) | Compound | inhibition of growth at 100 µg/mL (MCF7 [1]) | also measured
42 µg/mL (≈ 90.6 µM) | CC(=O)c1s/c(=N\NC(=O)COc2ccc3c(-c4ccccc4)cc(=O)oc3c2)n(C)c1C | > 70% | –
10.6 µg/mL (≈ 21.3 µM) | CCn1c(-c2ccccc2)cs/c1=N\NC(=O)COc1ccc2c(-c3ccccc3)cc(=O)oc2c1 | > 70% | –
38.1 µg/mL (≈ 88 µM) | O=C(COc1ccc2c(-c3ccccc3)cc(=O)oc2c1)N/N=C/c1ccc(Cl)cc1 | 76.5% | –
9.3 µg/mL (≈ 19.2 µM) | Cn1c(-c2ccccc2)cs/c1=N\NC(=O)COc1ccc2c(-c3ccccc3)cc(=O)oc2c1 | > 70% | –
28 µg/mL (≈ 58.6 µM) | CCn1c(C)c(C(C)=O)s/c1=N\NC(=O)COc1ccc2c(-c3ccccc3)cc(=O)oc2c1 | > 70% | –
36.9 µg/mL (≈ 87.5 µM) | Cc1cs/c(=N\NC(=O)COc2ccc3c(-c4ccccc4)cc(=O)oc3c2)n1C | > 70% | –
25.2 µg/mL (≈ 81.2 µM) | NNC(=O)COc1ccc2c(-c3ccccc3)cc(=O)oc2c1 | > 70% | –
78 µg/mL (≈ 179 µM) | CCn1c(C)cs/c1=N\NC(=O)COc1ccc2c(-c3ccccc3)cc(=O)oc2c1 | > 70% | –
